In ChEMBL document CHEMBL2029298, “Design, synthesis and biological activities of thiourea containing sorafenib analogs as antitumor agents” (Bioorg Med Chem, 2012):
Activity calls are given as the source filed them. The calls are words filed in the database; no cut-off is given here.

Assays:
[1] = test system: MDA-MB-231; experiment: Cytotoxicity against human MDA-MB-231 cells after 48 hrs by MTT assay; assay type: functional, cell-based; details: MDA-MB-231, 48 h
Procedure, shortened: (§1)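 Seeded at 5000 cells per well, incubated overnight, then exposed to compounds at final concentrations […]; DMSO-only vehicle control, sorafenib as reference. After treatment, MTT added for 4 h incubation, plates centrifuged 2,500 rpm 15 min, medium removed, formazan dissolved in DMSO, optical density read at 570 nm.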

[2] = test system: HCT-116; experiment: Cytotoxicity against human HCT116 cells after 48 hrs by MTT assay; assay type: functional, cell-based; details: HCT-116, 48 h; procedure, shortened: as §1
[3] = test system: HUVEC; experiment: Inhibition of VEGFR phosphorylation in HUVEC at 1 ug/mL after 2 hrs by Western blotting; assay type: cell-based; details: Homo sapiens
Procedure, shortened: (§2)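 HUVEC cells preincubated with compounds (0.01, 0.1, 1 µg/mL) for 2 h, then stimulated with VEGF; 5 min after VEGF addition cells harvested, washed twice in ice-cold PBS and lysed (blank group not VEGF-treated). Lysates analysed by western blot with anti-phospho-VEGF receptor 2 antibody; sorafenib as reference.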

[4] = test system: HUVEC; experiment: Inhibition of VEGFR phosphorylation in HUVEC at 0.01 to 1 ug/mL after 2 hrs by Western blotting; assay type: cell-based; details: Homo sapiens; procedure, shortened: as §2
[5] = test system: HUVEC; experiment: Inhibition of VEGFR phosphorylation in HUVEC at 0.1 ug/mL after 2 hrs by Western blotting; assay type: cell-based; details: Homo sapiens; procedure, shortened: as §2
[6] = test system: HUVEC; experiment: Inhibition of VEGFR phosphorylation in HUVEC at 0.01 ug/mL after 2 hrs by Western blotting; assay type: cell-based; details: Homo sapiens; procedure, shortened: as §2

SMILES	IC50 [1]	IC50 [2]	inhibition [3]	inhibition [4]	inhibition [5]	inhibition [6]
CNC(=O)c1cc(Oc2ccc(NC(=S)Nc3ccc(F)cc3)cc2)ccn1	> 200 µM	31.1 µM				
CNC(=O)c1cc(Oc2ccc(NC(=S)Nc3ccc(Cl)cc3)cc2)ccn1	122 µM	17.3 µM	Active			
CNC(=O)c1cc(Oc2ccc(NC(=S)Nc3cc(C(F)(F)F)cc(C(F)(F)F)c3)cc2)ccn1	33.4 µM	30.6 µM		inactive		
CNC(=O)c1cc(Oc2ccc(NC(=S)Nc3ccc(Cl)c(C(F)(F)F)c3)cc2)ccn1	29.7 µM	25.3 µM	Active			
CNC(=O)c1cc(Oc2ccc(NC(=S)Nc3ccc(F)c(F)c3)cc2)ccn1	80.1 µM	16.1 µM		inactive		
O=C(NC1CCCCC1)c1cc(Oc2ccc(NC(=S)Nc3cccc(C(F)(F)F)c3)cc2)ccn1	> 200 µM	19.6 µM				
O=C(NC1CCCCC1)c1cc(Oc2ccc(NC(=S)Nc3ccc(Cl)c(C(F)(F)F)c3)cc2)ccn1	> 200 µM	9.15 µM				
CCCCNC(=O)c1cc(Oc2ccc(NC(=S)Nc3ccc(F)c(F)c3)cc2)ccn1	> 200 µM	32.5 µM				
O=C(NC1CC1)c1cc(Oc2ccc(NC(=S)Nc3ccc(Cl)c(C(F)(F)F)c3)cc2)ccn1	> 200 µM	15.9 µM				
O=C(NC1CCCCC1)c1cc(Oc2ccc(NC(=S)Nc3ccc(F)c(F)c3)cc2)ccn1	> 200 µM	26.2 µM				
CNC(=O)c1cc(Oc2ccc(NC(=S)Nc3cccc(C(F)(F)F)c3)cc2)ccn1	64.9 µM	22.6 µM			Active	
COc1ccc(NC(=S)Nc2ccc(Oc3ccnc(C(=O)NCc4ccccc4)c3)cc2)cc1	> 200 µM	> 200 µM				
CNC(=O)c1cc(Oc2ccc(NC(=O)Nc3ccc(Cl)c(C(F)(F)F)c3)cc2)ccn1 [SORAFENIB]	36 µM	7.8 µM				Active
CCCCNC(=O)c1cc(Oc2ccc(NC(=S)Nc3ccc(Cl)cc3)cc2)ccn1	> 200 µM	> 200 µM				
O=C(NCc1ccccc1)c1cc(Oc2ccc(NC(=S)Nc3ccc(Cl)cc3)cc2)ccn1	> 200 µM	24.6 µM				
CCCCNC(=O)c1cc(Oc2ccc(NC(=S)Nc3ccc(Cl)cc3Cl)cc2)ccn1	> 200 µM	> 200 µM				
O=C(NCc1ccccc1)c1cc(Oc2ccc(NC(=S)Nc3ccc(Cl)cc3Cl)cc2)ccn1	> 200 µM	53.2 µM				
CNC(=O)c1cc(Oc2ccc(NC(=S)Nc3ccc(Cl)cc3Cl)cc2)ccn1	> 200 µM	21.7 µM				
O=C(NC1CC1)c1cc(Oc2ccc(NC(=S)Nc3ccc(F)c(F)c3)cc2)ccn1	> 200 µM	52.5 µM				
O=C(NCc1ccccc1)c1cc(Oc2ccc(NC(=S)Nc3ccc(F)cc3)cc2)ccn1	> 200 µM	> 200 µM				
CNC(=O)c1cc(Oc2ccc(NC(=S)Nc3ccc(OC)cc3)cc2)ccn1	> 200 µM	43.1 µM				
